Assay results: ChEMBL document CHEMBL4706563, “Triphenylethylene analogues: Design, synthesis and evaluation of antitumor activity and topoisomerase inhibitors” (Eur J Med Chem, 2020)
Calls of active or inactive are those of the source. The calls are words filed in the database; no cut-off is given here.

What was measured:
Type in all cases: functional
[1] = tested on: SK-MEL-28; test: Antiproliferative activity against human SK-MEL-28 cells assessed as growth inhibition at 10 uM relative to control; conditions: read-out: GI
Procedure, shortened: (§1)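 NCI 60 human tumour cell line panel screen. Compounds tested at a single dose and growth inhibition (%) determined for each line.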

[2] = tested on: SW-620; test: Antiproliferative activity against human SW-620 cells assessed as growth inhibition at 10 uM relative to control; conditions: read-out: GI; procedure, shortened: as §1
[3] = tested on: SR; test: Antiproliferative activity against human SR cells assessed as growth inhibition at 10 uM relative to control; conditions: read-out: GI; procedure, shortened: as §1
[4] = Antiproliferative activity against human breast cancer cells; conditions: Breast cancer cell line
[5] = tested on: BT-549; test: Antiproliferative activity against human BT-549 cells assessed as growth inhibition at 10 uM relative to control; conditions: read-out: GI
Procedure, shortened: (§2)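 Single-dose screen run by the US National Cancer Institute across its 60-human tumour cell line panel. Each compound was tested at one concentration. Percent growth inhibition was recorded for each cell line.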

[6] = tested on: OVCAR-4; test: Antiproliferative activity against human OVCAR-4 cells assessed as growth inhibition at 10 uM relative to control; conditions: read-out: GI; procedure, shortened: as §2
[7] = tested on: MCF7; test: Antiproliferative activity against human MCF7 cells assessed as growth inhibition at 10 uM relative to control; conditions: read-out: GI; procedure, shortened: as §2
[8] = tested on: SF-539; test: Antiproliferative activity against human SF-539 cells assessed as growth inhibition at 10 uM relative to control; procedure, shortened: as §2
[9] = tested on: HOP-92; test: Antiproliferative activity against human HOP-92 cells assessed as growth inhibition at 10 uM relative to control; procedure, shortened: as §2
[10] = tested on: HOP-62; test: Antiproliferative activity against human HOP-62 cells assessed as growth inhibition at 10 uM relative to control; conditions: read-out: GI; procedure, shortened: as §2
[11] = tested on: DU-145; test: Antiproliferative activity against human DU-145 cells assessed as growth inhibition at 10 uM relative to control; conditions: read-out: GI; procedure, shortened: as §2
[12] = tested on: A549; test: Antiproliferative activity against human A549 cells assessed as growth inhibition at 10 uM relative to control; conditions: read-out: GI; procedure, shortened: as §2
[13] = tested on: T47D; test: Antiproliferative activity against human T47D cells assessed as growth inhibition at 10 uM relative to control; procedure, shortened: as §1
[14] = Antiproliferative activity against human prostate cancer cells; conditions: Prostate tumor cell line
[15] = tested on: NCI-H522; test: Antiproliferative activity against human NCI-H522 cells assessed as growth inhibition at 10 uM relative to control; conditions: read-out: GI; procedure, shortened: as §2
[16] = tested on: SNB-75; test: Antiproliferative activity against human SNB-75 cells assessed as growth inhibition at 10 uM relative to control; conditions: read-out: GI; procedure, shortened: as §1
[17] = tested on: K562; test: Antiproliferative activity against human K562 cells assessed as growth inhibition at 10 uM relative to control; procedure, shortened: as §2
[18] = tested on: OVCAR-3; test: Antiproliferative activity against human OVCAR-3 cells assessed as growth inhibition at 10 uM relative to control; conditions: read-out: GI; procedure, shortened: as §2
[19] = tested on: LOX IMVI; test: Antiproliferative activity against human LOX IMVI cells assessed as growth inhibition at 10 uM relative to control; conditions: read-out: GI; procedure, shortened: as §2
[20] = tested on: 786-0; test: Antiproliferative activity against human 786-0 cells assessed as growth inhibition at 10 uM relative to control; conditions: read-out: GI; procedure, shortened: as §2
[21] = tested on: SF-295; test: Antiproliferative activity against human SF-295 cells assessed as growth inhibition at 10 uM relative to control; conditions: read-out: GI; procedure, shortened: as §2
[22] = tested on: HCT-116; test: Antiproliferative activity against human HCT-116 cells assessed as growth inhibition at 10 uM relative to control; conditions: read-out: GI; procedure, shortened: as §2
[23] = tested on: IGROV-1; test: Antiproliferative activity against human IGROV-1 cells assessed as growth inhibition at 10 uM relative to control; conditions: read-out: GI; procedure, shortened: as §2
[24] = tested on: EKVX; test: Antiproliferative activity against human EKVX cells assessed as growth inhibition at 10 uM relative to control; conditions: read-out: GI; procedure, shortened: as §2
[25] = tested on: NCI-H460; test: Antiproliferative activity against human NCI-H460 cells assessed as growth inhibition at 10 uM relative to control; conditions: read-out: GI; procedure, shortened: as §2
[26] = tested on: Leukemia cell; test: Antiproliferative activity against human leukemia cells
[27] = tested on: SK-MEL-5; test: Antiproliferative activity against human SK-MEL-5 cells assessed as growth inhibition at 10 uM relative to control; conditions: read-out: GI; procedure, shortened: as §1
[28] = tested on: COLO 205; test: Antiproliferative activity against human COLO 205 cells assessed as growth inhibition at 10 uM relative to control; conditions: read-out: GI; procedure, shortened: as §2
[29] = tested on: NCI-H23; test: Antiproliferative activity against human NCI-H23 cells assessed as growth inhibition at 10 uM relative to control; conditions: read-out: GI; procedure, shortened: as §2
[30] = tested on: RPMI-8226; test: Antiproliferative activity against human RPMI-8226 cells assessed as growth inhibition at 10 uM relative to control; conditions: read-out: GI; procedure, shortened: as §2
[31] = tested on: SN12C; test: Antiproliferative activity against human SN12C cells assessed as growth inhibition at 10 uM relative to control; conditions: read-out: GI; procedure, shortened: as §1
[32] = Antiproliferative activity against human Melanoma cells; conditions: Melanoma cell line
[33] = tested on: U-251; test: Antiproliferative activity against human U251 cells assessed as growth inhibition at 10 uM relative to control; conditions: read-out: GI; procedure, shortened: as §1
[34] = tested on: SNB-19; test: Antiproliferative activity against human SNB-19 cells assessed as growth inhibition at 10 uM relative to control; conditions: read-out: GI; procedure, shortened: as §1
[35] = tested on: MDA-MB-435; test: Antiproliferative activity against human MDA-MB-435 cells assessed as growth inhibition at 10 uM relative to control; conditions: read-out: GI; procedure, shortened: as §2
[36] = tested on: HT-29; test: Antiproliferative activity against human HT29 cells assessed as growth inhibition at 10 uM relative to control; conditions: read-out: GI; procedure, shortened: as §2
[37] = tested on: OVCAR-8; test: Antiproliferative activity against human OVCAR-8 cells assessed as growth inhibition at 10 uM relative to control; conditions: read-out: GI; procedure, shortened: as §2
[38] = tested on: TK-10; test: Antiproliferative activity against human TK-10 cells assessed as growth inhibition at 10 uM relative to control; conditions: read-out: GI; procedure, shortened: as §1
[39] = tested on: CCRF-CEM; test: Antiproliferative activity against human CCRF-CEM cells assessed as growth inhibition at 10 uM relative to control; conditions: read-out: GI; procedure, shortened: as §2
[40] = Antiproliferative activity against human renal cancer cells; conditions: Renal cancer cell line, read-out: LC50 (the source's name)
[41] = tested on: MDA-MB-468; test: Antiproliferative activity against human MDA-MB-468 cells assessed as growth inhibition at 10 uM relative to control; conditions: read-out: GI; procedure, shortened: as §2
[42] = tested on: CAKI-1; test: Antiproliferative activity against human CAKI-1 cells assessed as growth inhibition at 10 uM relative to control; conditions: read-out: GI; procedure, shortened: as §2
[43] = tested on: MDA-MB-231; test: Antiproliferative activity against human MDA-MB-231 cells assessed as growth inhibition at 10 uM relative to control; conditions: read-out: GI; procedure, shortened: as §2
[44] = tested on: NCI-H226; test: Antiproliferative activity against human NCI-H226 cells assessed as growth inhibition at 10 uM relative to control; conditions: read-out: GI; procedure, shortened: as §2
[45] = tested on: M14; test: Antiproliferative activity against human M14 cells assessed as growth inhibition at 10 uM relative to control; conditions: read-out: GI; procedure, shortened: as §2
[46] = tested on: MOLT-4; test: Antiproliferative activity against human MOLT-4 cells assessed as growth inhibition at 10 uM relative to control; conditions: read-out: GI; procedure, shortened: as §2
[47] = tested on: Malme-3M; test: Antiproliferative activity against human Malme-3M cells assessed as growth inhibition at 10 uM relative to control; conditions: read-out: GI; procedure, shortened: as §2
[48] = read-out: LC50 (the source's name)

## CC/C(=C(\c1ccccc1)c1ccc(OCCN(C)C)cc1)c1ccccc1 [TAMOXIFEN]
[1]
  inhibition of growth at 10 µM: 88.7%
[2]
  inhibition of growth at 10 µM: 95.1%
[3]
  inhibition of growth at 10 µM: -18.9%
[4]
  GI50: 3.05 µM
  TGI: 10.4 µM
[4]; [48]
  CC50: 2830 nM
[5]
  inhibition of growth at 10 µM: 30.2%
[6]
  inhibition of growth at 10 µM: 53.7%
[7]
  inhibition of growth at 10 µM: -10.3%
[8]
  growth inhibition (GI): inactive
[9]
  growth inhibition (GI): inactive
[10]
  inhibition of growth at 10 µM: 56.9%
[11]
  inhibition of growth at 10 µM: 34.6%
[12]
  inhibition of growth at 10 µM: 50.2%
[13]
  growth inhibition (GI): inactive
[14]
  GI50: 4.4 µM
  TGI: 11.1 µM
[14]; [48]
  CC50: 233 µM
[15]
  inhibition of growth at 10 µM: 53.4%
[16]
  inhibition of growth at 10 µM: 60.1%
[17]
  growth inhibition (GI): inactive
[18]
  inhibition of growth at 10 µM: 47.1%
[19]
  inhibition of growth at 10 µM: -43.9%
[20]
  inhibition of growth at 10 µM: -41%
[21]
  inhibition of growth at 10 µM: 59.8%
[22]
  inhibition of growth at 10 µM: 73.8%
[23]
  inhibition of growth at 10 µM: 58.8%
[24]
  inhibition of growth at 10 µM: 40%
[25]
  inhibition of growth at 10 µM: 97.6%
[26]
  GI50: 2080 nM
  TGI: 6.42 µM
[27]
  inhibition of growth at 10 µM: -95.2%
[28]
  inhibition of growth at 10 µM: -89%
[29]
  inhibition of growth at 10 µM: 39.7%
[30]
  inhibition of growth at 10 µM: -28.3%
[31]
  inhibition of growth at 10 µM: 52.3%
[32]
  GI50: 2030 nM
  TGI: 5.49 µM
[33]
  inhibition of growth at 10 µM: 95.2%
[34]
  inhibition of growth at 10 µM: 47.4%
[35]
  inhibition of growth at 10 µM: 62.2%
[36]
  inhibition of growth at 10 µM: -11.2%
[37]
  inhibition of growth at 10 µM: 39.5%
[38]
  inhibition of growth at 10 µM: 48.1%
[39]
  inhibition of growth at 10 µM: 65.4%
[40]
  CC50: 2590 nM
[41]
  inhibition of growth at 10 µM: -13.3%
[42]
  inhibition of growth at 10 µM: 70.9%
[43]
  inhibition of growth at 10 µM: 54.8%
[44]
  inhibition of growth at 10 µM: 7.5%
[45]
  inhibition of growth at 10 µM: -75%
[46]
  inhibition of growth at 10 µM: 66.7%
[47]
  inhibition of growth at 10 µM: -67.5%
